Bioassay records: PubChem, several laboratories
The list is not random: actives were taken first. Their share in the collection is about 0.95%.
Arbovirus inh: antivirals against arbovirus infection, primary screen, cell-based, full library, 10K replicate subset | arbovirus infection cell-based antiviral screen | inhibition, % at 10 µM | 200,000 tested, 0.37% active | AID 1251, 2008; in the data active means inhibition above about 30%
NCF1 inh: p47phox/p22phox peptide binding inhibitors, primary screen, biochemical, uHTS, NADPH oxidase regulatory subunit; inhibition, % at 24.7 µM; 220,000 tested, 0.53% active; fluorescence polarization, 2 h; AID 1274, 2008; Neutrophil cytosol factor 1 (Homo sapiens), P14598;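 active means inhibition above about 30%, limit read from the data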;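 further: 0% = p47phox with labelled peptide and 100% = labelled peptide alone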
HSV replic up: enhancers of HSV replication in host cells, fold increase, host cell viability; HSV replication augmentation in cells; maximum fold increase; 220,000 tested, 0.005% active; in the data active means maximum fold increase above about 1.5; inconclusive means no clear call, values can overlap the other calls; tested in PC3 cells
ABCB1 block: ABCB1 efflux pump inhibitors, primary screen, cell-based, multiplex, flow cytometry, ABCG2 counter-screen; ATP-dependent translocase ABCB1 (Homo sapiens), P08183; CCRF-Adr cells, JC-1 efflux; inhibition, % at 6.6 µM; 190,000 tested, 0.067% active; AID 1326, 2008; in the data active means inhibition above about 40%;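 further: 0% = vehicle and 100% = reference inhibitor; higher value means more JC-1 retained so stronger ABCB1 efflux block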
Furin inh: human furin inhibitors, primary screen, biochemical, fluorescence intensity. 220,000 tested, 0.061% active. purified furin, fluorogenic substrate cleavage. inhibition, % at 20 µM or 30 µM; in the data active means inhibition above about 25%
ABCG2 block: ABCG2 efflux pump inhibitors, primary screen, multiplex with ABCB1, IgMXP3 cells, flow cytometry; 190,000 tested, 0.1% active; AID 1325, 2008; Broad substrate specificity ATP-binding cassette transporter ABCG2 (Homo sapiens), Q9UNQ0; inhibition, % at 6.6 µM; JC-1 efflux;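 active means inhibition above 80%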;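 further: 0% = DMSO and 100% = nicardipine control wells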
Target sequence (Q9UNQ0 whole entry, looked up): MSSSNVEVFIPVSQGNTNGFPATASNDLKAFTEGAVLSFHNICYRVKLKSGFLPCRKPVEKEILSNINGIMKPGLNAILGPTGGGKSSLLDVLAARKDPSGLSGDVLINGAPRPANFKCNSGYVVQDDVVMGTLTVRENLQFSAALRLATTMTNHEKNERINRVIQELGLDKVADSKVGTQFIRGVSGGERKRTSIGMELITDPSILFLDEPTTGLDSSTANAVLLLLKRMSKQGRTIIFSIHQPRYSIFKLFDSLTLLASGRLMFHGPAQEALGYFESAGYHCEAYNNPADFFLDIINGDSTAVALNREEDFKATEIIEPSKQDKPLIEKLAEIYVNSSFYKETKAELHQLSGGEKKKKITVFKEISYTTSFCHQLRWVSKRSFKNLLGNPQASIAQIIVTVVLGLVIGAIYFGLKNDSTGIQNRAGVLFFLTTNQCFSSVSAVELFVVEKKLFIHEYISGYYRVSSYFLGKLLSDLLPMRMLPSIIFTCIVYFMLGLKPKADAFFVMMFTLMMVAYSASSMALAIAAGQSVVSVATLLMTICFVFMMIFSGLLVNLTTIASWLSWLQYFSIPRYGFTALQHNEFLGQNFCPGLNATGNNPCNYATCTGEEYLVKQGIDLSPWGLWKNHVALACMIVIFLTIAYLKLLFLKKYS
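Test system: IgMXP3 (ABCG2) plus far-red-tagged CCRF-Adr (ABCB1) cells. Reagent: JC-1 dye as substrate. Timing: 10 min exposure at 25 °C with rotation, no wash. Measured by: flow cytometric JC-1 green MFI at 530 nm. Read-out: percent efflux inhibition, scaled nicardipine 100% to DMSO 0%. Control set: nicardipine and DMSO wells.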
Active calls of the source: *; ! = repeats disagree.

CN(CCCC[C@H](CNCc1ccc(-c2ccccc2)cc1)N1C[C@H](c2ccccc2)N(CCc2ccc(Cl)c(Cl)c2)C(=O)C1=O)Cc1ccc(-c2ccccc2)cc1 was read as NCF1 inh 51.1*, HSV replic up inactive and Furin inh 4.7.
Screening CCOc1cc2c(C#N)c(N3CCCC3)nc(N)c2c(N)n1 returned HSV replic up inactive.
Screening CCOC(=O)c1sc(NC(C)=O)c(C(=O)OCC)c1C returned Arbovirus inh 4.5, NCF1 inh 1.0, HSV replic up inactive, ABCB1 block 1.2, Furin inh -18.3 and ABCG2 block 8.8.
For Cc1c(Br)c(C(=O)NCc2cc3cc(Cl)ccc3[nH]2)nn1C the results were Arbovirus inh -5.7, NCF1 inh -29.9, HSV replic up inactive, ABCB1 block -2.2, Furin inh -29.7 and ABCG2 block 9.8.
For c1ccc(-c2noc(CN3CCCC(OCc4ccccn4)C3)n2)cc1 (stereo not drawn) the results were Arbovirus inh 4.6, NCF1 inh -11.3, HSV replic up inactive, ABCB1 block 0.9, Furin inh -24.1 and ABCG2 block 1.9.
Screening Cc1nc(N2CCN(C)CC2)c2sc(=S)n(C)c2n1 returned Arbovirus inh 3.8, NCF1 inh 106.3*, HSV replic up inactive, ABCB1 block 0.5, Furin inh -5.9 and ABCG2 block 5.0.
`c1ccc(CN2CCOCCOCCOCCOCC2)cc1` gave NCF1 inh -8.5, HSV replic up inactive and Furin inh -20.7.
Screening Cc1c(C(=O)C(=O)N2c3ccccc3CC2C)c2ccccc2n1C (stereo not drawn) returned Arbovirus inh -9.0, NCF1 inh 40.5*, HSV replic up inactive, ABCB1 block 1.0, Furin inh -13.7 and ABCG2 block 5.5.
Screening O=c1[nH]c(CSc2nc3ccccc3s2)nc2ccccc12 returned NCF1 inh -15.2, HSV replic up inactive and Furin inh -14.2.
CCOC(=O)Nc1ccc(C)cc1C was read as Arbovirus inh -3.6, NCF1 inh 117.0*, HSV replic up inactive, ABCB1 block 0.5, Furin inh -23.0 and ABCG2 block 1.7.
`O=C(c1ccc(Cl)cc1)N(Cc1ccccc1F)N1C(=O)CCCC1=O` gave Arbovirus inh 4.2, NCF1 inh 2.0, HSV replic up inactive, ABCB1 block 0.2, Furin inh -19.4 and ABCG2 block 9.6.
For O=C(CNC(=S)N(Cc1ccccc1)Cc1ccccc1F)NCc1ccc(Cl)cc1 the results were Arbovirus inh -30.0, NCF1 inh -0.2, HSV replic up inactive, ABCB1 block 1.5, Furin inh -21.2 and ABCG2 block 4.0.
COc1ccc(CCNC(=O)C2CC3Cn4c(nc5ccccc54)C3N2c2ccccc2)cc1 (stereo not drawn) was read as HSV replic up inactive.
Oc1ccc(Br)cc1-c1nc2cnccn2c1NC1CCCCC1 was read as Arbovirus inh 11.4, NCF1 inh -5.8, HSV replic up inactive, ABCB1 block 1.4, Furin inh -17.6 and ABCG2 block 30.0.
COC1CCCN(C(=O)c2ccc(OC3CCN(CCc4ccccc4)CC3)cc2)C1 (stereo not drawn) was read as Arbovirus inh -9.5, NCF1 inh -1.5, HSV replic up inactive, ABCB1 block 0.1, Furin inh -3.9 and ABCG2 block -0.5.
`CSc1ccc(/C=C(/NC(=O)c2ccc(C)cc2)C(=O)Nc2cccc(F)c2)cc1` gave Arbovirus inh -7.5, NCF1 inh 67.3*, ABCB1 block 0.2, Furin inh -16.1 and ABCG2 block 4.1.
For Cc1c(NC(=S)NC(=O)C2CCCCC2)c(=O)n(-c2ccccc2)n1C the results were Arbovirus inh 1.2, NCF1 inh -12.1, HSV replic up inactive, ABCB1 block 0.8, Furin inh -34.5 and ABCG2 block 0.9.
N#CC(=C=[N-])c1nc2ccccc2nc1-[n+]1cccc(NC(=O)c2ccccc2)c1 was read as NCF1 inh 52.6*, HSV replic up inactive and Furin inh -2.7.
For CCCCCCCCCCCC(=O)NC(C(=O)O)C(O)c1ccccc1 (stereo not drawn) the results were Arbovirus inh 31.6*, NCF1 inh -0.6, HSV replic up inactive, ABCB1 block 0.0, Furin inh -2.3 and ABCG2 block 0.4.
`CCN(CC)c1ccc([N+](=O)[O-])cc1C(=O)N1CCOCC1` gave Arbovirus inh 2.3, NCF1 inh 4.9, HSV replic up inactive, ABCB1 block 0.2, Furin inh -7.8 and ABCG2 block 1.1.
`CC(c1ccco1)N(C(=O)c1ccccc1NS(=O)(=O)c1ccc(Cl)c([N+](=O)[O-])c1)c1ccccn1` (stereo not drawn) gave Arbovirus inh 18.5, NCF1 inh -8.8, HSV replic up inactive, ABCB1 block 0.1, Furin inh -5.8 and ABCG2 block -2.0.
Screening O=C(O)CSc1nnc(CNc2cccc(C(F)(F)F)c2)n1Cc1ccco1 returned Arbovirus inh 33.5*, NCF1 inh -0.8, HSV replic up inactive, ABCB1 block 0.5, Furin inh -9.5 and ABCG2 block 1.6.
Cc1cccc2c1nc(-c1ccccc1)n1nnnc21 was read as Arbovirus inh 54.8*, NCF1 inh -13.4, HSV replic up inactive, ABCB1 block 0.6, Furin inh -14.6 and ABCG2 block 46.9.
Screening O=C(Nc1cccnc1)OC1CCCC1 returned Arbovirus inh 3.6, NCF1 inh -9.9, HSV replic up inactive, ABCB1 block -0.1, Furin inh -33.8 and ABCG2 block 1.6.
Screening COc1cc2c(cc1OC)CN(C(=O)c1ccc(S(=O)(=O)N3CCCCC3)cc1)CC2 returned Arbovirus inh 9.6, NCF1 inh 49.2*, HSV replic up inactive, ABCB1 block 1.7, Furin inh -20.9 and ABCG2 block 1.9.
Cn1cc([N+](=O)[O-])c(C(=O)NCc2cc3cc(Cl)ccc3[nH]2)n1 was read as Arbovirus inh 34.9*, NCF1 inh -5.8, HSV replic up inactive, ABCB1 block 10.6, Furin inh -12.6 and ABCG2 block 32.8.
CCCOC(=O)c1cccc(NC(=O)COc2ccc([N+](=O)[O-])cc2)c1 was read as Arbovirus inh 6.5, NCF1 inh -6.7, HSV replic up inactive, ABCB1 block 63.3*, Furin inh -22.3 and ABCG2 block 8.9.
COc1ccccc1C(=O)NCC1CCN(c2ccc(S(=O)(=O)N3CCOCC3)cc2)CC1 was read as Arbovirus inh 44.8*, NCF1 inh -11.4, HSV replic up inactive, ABCB1 block 2.9, Furin inh -10.2 and ABCG2 block 8.6.
Screening COc1ccc(Nc2ccc(N3C(=O)CCCC3=O)cc2[N+](=O)[O-])c(OC)c1 returned Arbovirus inh -13.7, NCF1 inh -19.2, HSV replic up inactive, ABCB1 block 0.6, Furin inh -16.8 and ABCG2 block 7.7.
